Measurements: ChEMBL document CHEMBL1145361, “3-Amino-1-alkyl-cyclopentane carboxamides as small molecule antagonists of the human and murine CC chemokine receptor 2” (Bioorg Med Chem Lett, 2007)

How the values were obtained:
[1] = molecular target: C-C chemokine receptor type 2 (Mus musculus, UniProt P51683); experiment: Displacement of [125I]MCP1 from mouse CCR2 receptor expressed in CHO cells; format: cell-based
[2] = molecular target: C-C chemokine receptor type 2 (Homo sapiens, UniProt P41597, I40L); experiment: Displacement of [125I]MCP1 from human CCR2 I40L mutant expressed in CHO cells; format: cell-based
Sequence of C-C chemokine receptor type 2 (Homo sapiens, UniProt P41597, I40L) (P41597 whole entry I40L): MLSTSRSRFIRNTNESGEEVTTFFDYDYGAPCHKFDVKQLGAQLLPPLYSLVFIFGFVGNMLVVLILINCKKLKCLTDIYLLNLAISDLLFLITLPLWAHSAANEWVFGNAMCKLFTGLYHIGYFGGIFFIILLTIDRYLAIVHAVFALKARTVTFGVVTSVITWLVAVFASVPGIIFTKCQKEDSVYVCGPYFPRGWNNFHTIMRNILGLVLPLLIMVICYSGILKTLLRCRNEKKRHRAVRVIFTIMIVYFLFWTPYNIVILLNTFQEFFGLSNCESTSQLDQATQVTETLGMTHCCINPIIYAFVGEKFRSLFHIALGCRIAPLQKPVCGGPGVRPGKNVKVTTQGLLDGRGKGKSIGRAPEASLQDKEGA
Summary of the method: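 Radioligand competition was run at room temperature for 45 min in 50 mM Hepes, 5 mM MgCl2, 1 mM CaCl2, pH 7.4, with 0.5% BSA and protease inhibitors. The reaction was stopped by filtration through GF/B filters presoaked in 0.10% polyethyleneimine to separate bound from free ligand.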

[3] = molecular target: C-C chemokine receptor type 2 (Homo sapiens, UniProt P41597); experiment: Inhibition of Ca2+ flux in human monocytes; format: functional, cell-based
Sequence of C-C chemokine receptor type 2 (Homo sapiens, UniProt P41597) (P41597 whole entry): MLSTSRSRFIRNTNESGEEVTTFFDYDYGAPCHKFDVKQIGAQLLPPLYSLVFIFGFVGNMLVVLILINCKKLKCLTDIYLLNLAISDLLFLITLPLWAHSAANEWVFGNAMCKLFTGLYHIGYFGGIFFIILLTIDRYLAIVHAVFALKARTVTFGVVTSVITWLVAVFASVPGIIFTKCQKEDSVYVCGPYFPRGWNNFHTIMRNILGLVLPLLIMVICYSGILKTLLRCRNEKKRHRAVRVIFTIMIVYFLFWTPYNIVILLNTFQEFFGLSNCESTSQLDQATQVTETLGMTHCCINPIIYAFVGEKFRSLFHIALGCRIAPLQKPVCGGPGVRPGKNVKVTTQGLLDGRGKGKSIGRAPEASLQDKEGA

[4] = molecular target: C-C chemokine receptor type 2 (Mus musculus) (UniProt P51683); experiment: Displacement of [125I]MCP1 from mouse CCR2 receptor expressed in CHO cells at 1 uM; format: cell-based
Sequence of C-C chemokine receptor type 2 (Mus musculus) (P51683 whole entry, looked up): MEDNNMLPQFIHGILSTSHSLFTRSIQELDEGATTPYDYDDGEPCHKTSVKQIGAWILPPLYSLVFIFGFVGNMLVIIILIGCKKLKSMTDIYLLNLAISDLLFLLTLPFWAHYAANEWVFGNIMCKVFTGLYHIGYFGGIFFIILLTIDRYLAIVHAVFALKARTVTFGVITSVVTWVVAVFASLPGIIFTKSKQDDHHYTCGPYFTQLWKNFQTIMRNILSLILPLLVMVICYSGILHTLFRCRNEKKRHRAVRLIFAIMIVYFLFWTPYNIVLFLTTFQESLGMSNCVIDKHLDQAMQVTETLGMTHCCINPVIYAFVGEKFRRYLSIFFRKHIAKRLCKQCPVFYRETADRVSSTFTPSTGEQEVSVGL

[5] = Clearance in Sprague-Dawley rat at 1 mg/kg, iv; format: ADME, organism-based; parameters: dose 1 mg/kg, route intravenous; conditions: in vivo
Summary of the method: (§1)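 Male Sprague–Dawley rats were dosed intravenously at 1.0 mg/kg and orally at 3.0 mg/kg. Clearance, volume of distribution, t1/2, Cmax, Tmax, oral bioavailability (F%) and AUC were determined, with oral AUC normalized.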

[6] = Volume of distribution in Sprague-Dawley rat at 1 mg/kg, iv; format: ADME, organism-based; parameters: dose 1 mg/kg, route intravenous; conditions: in vivo, read-out: Vdss; summary of the method: as §1
[7] = Half life in Sprague-Dawley rat at 1 mg/kg, iv; format: ADME, organism-based; parameters: dose 1 mg/kg, route intravenous; conditions: in vivo; summary of the method: as §1
[8] = Half life in Sprague-Dawley rat at 3 mg/kg, po; format: ADME, organism-based; parameters: dose 3 mg/kg, route oral; conditions: in vivo; summary of the method: as §1
[9] = Cmax in Sprague-Dawley rat at 3 mg/kg, po; format: ADME, organism-based; parameters: dose 3 mg/kg, route oral; conditions: in vivo; summary of the method: as §1
[10] = Tmax in Sprague-Dawley rat at 3 mg/kg, po; format: ADME, organism-based; parameters: dose 3 mg/kg, route oral; conditions: in vivo; summary of the method: as §1
[11] = Bioavailability in Sprague-Dawley rat at 3 mg/kg, po; format: ADME, organism-based; conditions: in vivo; summary of the method: as §1

Sequence of C-C chemokine receptor type 2 (Mus musculus, UniProt P51683) (P51683 whole entry): as the sequence (P51683 whole entry, looked up) above

| SMILES | IC50 [1] [nM] | IC50 [2] [nM] | further results |
| --- | --- | --- | --- |
| CC(C)C[C@]1(C(=O)NCc2cc(C(F)(F)F)cc(C(F)(F)F)c2)CC[C@@H](N2CC[C@]3(C=Cc4ccccc43)[C@@H](C)C2)C1 | 26 | 8 |  |
| COCC1(C(=O)NCc2cc(F)cc(C(F)(F)F)c2)CCC(N2CC[C@]3(C=Cc4ccccc43)[C@@H](C)C2)C1 (stereo partly specified) | 74 | 8.5 |  |
| CC(C)[C@]1(C(=O)NCc2cc(C(F)(F)F)cc(C(F)(F)F)c2)CC[C@@H](N2CC[C@]3(C=Cc4ccccc43)[C@@H](C)C2)C1 | 15 | 7.6 |  |
| C[C@H]1CN(C2CCC(CC3CCC3)(C(=O)NCc3cc(F)cc(C(F)(F)F)c3)C2)CC[C@]12C=Cc1ccccc12 (single isomer, unassigned; diastereomer 4) [listing 1 of 2 here] |  | 229 |  |
| C[C@H]1CN([C@@H]2CC[C@@](C(=O)NCc3cc(F)cc(C(F)(F)F)c3)(C3CC3)C2)CC[C@]12C=Cc1ccccc12 | 8 | 1.9 | IC50 [3]: 0.63 nM |
| C[C@H]1CN(C2CCC(CC3CCC3)(C(=O)NCc3cc(F)cc(C(F)(F)F)c3)C2)CC[C@]12C=Cc1ccccc12 (single isomer, unassigned; diastereomer 4) [listing 2 of 2 here] |  |  | Activity [4]: 49% |
| CCCC1(C(=O)NCc2cc(F)cc(C(F)(F)F)c2)CCC(N2CC[C@]3(C=Cc4ccccc43)[C@@H](C)C2)C1 (stereo partly specified) | 17 | 5 |  |
| CCC[C@]1(C(=O)NCc2cc(C(F)(F)F)cc(C(F)(F)F)c2)CC[C@@H](N2CC[C@]3(C=Cc4ccccc43)[C@@H](C)C2)C1 | 44.3 | 16 |  |
| COCC1(C(=O)NCc2cc(C(F)(F)F)cc(C(F)(F)F)c2)CCC(N2CC[C@]3(C=Cc4ccccc43)[C@@H](C)C2)C1 (stereo partly specified) | 93 | 15.5 |  |
| C[C@H]1CN(C2CCC(CC3CCC3)(C(=O)NCc3cc(F)cc(C(F)(F)F)c3)C2)CC[C@]12C=Cc1ccccc12 (single isomer, unassigned; diastereomer 3) | 559 | 135 |  |
| C[C@H]1CN(C2CCC(C(=O)NCc3cc(C(F)(F)F)cc(C(F)(F)F)c3)(C3CC3)C2)CC[C@]12C=Cc1ccccc12 (stereo partly specified) | 45 | 6.5 |  |
| CSC[C@]1(C(=O)NCc2cc(C(F)(F)F)cc(C(F)(F)F)c2)CC[C@@H](N2CC[C@]3(C=Cc4ccccc43)[C@@H](C)C2)C1 | 65.5 | 13 |  |
| CC(C)[C@]1(C(=O)NCc2cc(F)cc(C(F)(F)F)c2)CC[C@@H](N2CC[C@]3(C=Cc4ccccc43)[C@@H](C)C2)C1 | 5 | 3.1 | IC50 [3]: 0.71 nM; clearance [5]: 19.4 mL/min/kg; Vd [6]: 2.99 L/kg; half-life [7]: 2.5 h; half-life [8]: 2 h; Cmax [9]: 414 nM; Tmax [10]: 0.83 h; bioavailability [11]: 32% |
| C[C@H]1CN(C2CCC(CC3CCC3)(C(=O)NCc3cc(F)cc(C(F)(F)F)c3)C2)CC[C@]12C=Cc1ccccc12 (stereo partly specified) | 28 | 6.3 |  |
| C[C@H]1CN(C2CCC(CC3CC3)(C(=O)NCc3cc(F)cc(C(F)(F)F)c3)C2)CC[C@]12C=Cc1ccccc12 (stereo partly specified) | 15 | 5.5 |  |
| CCCCCCC1(C(=O)NCc2cc(C(F)(F)F)cc(C(F)(F)F)c2)CCC(N2CC[C@]3(C=Cc4ccccc43)[C@@H](C)C2)C1 (stereo partly specified) | 279 | 231 |  |
| C[C@H]1CN([C@@H]2CC[C@](CC3CCC3)(C(=O)NCc3cc(C(F)(F)F)cc(C(F)(F)F)c3)C2)CC[C@]12C=Cc1ccccc12 | 64 | 19 |  |
| CC(C)C[C@]1(C(=O)NCc2cc(F)cc(C(F)(F)F)c2)CC[C@@H](N2CC[C@]3(C=Cc4ccccc43)[C@@H](C)C2)C1 | 7.5 | 3.9 | IC50 [3]: 2.04 nM |

Further lines, with some results ahead:

| IC50 [1] [nM] | IC50 [2] [nM] | SMILES | further results |
| --- | --- | --- | --- |
| 147 | 32 | C[C@H]1CN(C2CCC(CC3CCC3)(C(=O)NCc3cc(F)cc(C(F)(F)F)c3)C2)CC[C@]12C=Cc1ccccc12 (single isomer, unassigned; diastereomer 2) |  |
| 17 | 3.5 | CSC[C@]1(C(=O)NCc2cc(F)cc(C(F)(F)F)c2)CC[C@@H](N2CC[C@]3(C=Cc4ccccc43)[C@@H](C)C2)C1 |  |
| 17.5 | 10 | CCC1(C(=O)NCc2cc(C(F)(F)F)cc(C(F)(F)F)c2)CCC(N2CC[C@]3(C=Cc4ccccc43)[C@@H](C)C2)C1 (stereo partly specified) |  |
| 351 | 28 | CS[C@]1(C(=O)NCc2cc(C(F)(F)F)cc(C(F)(F)F)c2)CC[C@@H](N2CC[C@]3(C=Cc4ccccc43)[C@@H](C)C2)C1 |  |
| 126 | 9 | C[C@H]1CN([C@@H]2CC[C@](C)(C(=O)NCc3cc(C(F)(F)F)cc(C(F)(F)F)c3)C2)CC[C@]12C=Cc1ccccc12 |  |
| 128 | 27 | CCCCCCC1(C(=O)NCc2cc(F)cc(C(F)(F)F)c2)CCC(N2CC[C@]3(C=Cc4ccccc43)[C@@H](C)C2)C1 (stereo partly specified) |  |
| 3.5 | 3.3 | CCC1(C(=O)NCc2cc(F)cc(C(F)(F)F)c2)CCC(N2CC[C@]3(C=Cc4ccccc43)[C@@H](C)C2)C1 (stereo partly specified) |  |
|  | 20 | C[C@H]1CN([C@@H]2CC[C@H](C(=O)NCc3cc(C(F)(F)F)cc(C(F)(F)F)c3)C2)CC[C@]12C=Cc1ccccc12 | Activity [4]: 27% |
| 63.5 | 20 | C[C@H]1CN(C2CCC(CC3CC3)(C(=O)NCc3cc(C(F)(F)F)cc(C(F)(F)F)c3)C2)CC[C@]12C=Cc1ccccc12 (stereo partly specified) |  |
| 193 | 67 | CS[C@]1(C(=O)NCc2cc(F)cc(C(F)(F)F)c2)CC[C@@H](N2CC[C@]3(C=Cc4ccccc43)[C@@H](C)C2)C1 |  |
| 57 | 4 | C[C@H]1CN([C@@H]2CC[C@](C)(C(=O)NCc3cc(F)cc(C(F)(F)F)c3)C2)CC[C@]12C=Cc1ccccc12 |  |
